# A selection: hits, their analogues and other compounds. The true share with any hit is near 1.9%.
# PG9 binder: PG9 antibody binding by small molecule. 360,000 compounds, 0.43% hits. inhibition, % at 6.7 µM. TR-FRET gp120-PG9 antibody binding; in the data active = inhibition above about 8.5%
# Rce1 inh: yeast Ras-converting enzyme inhibition | Q03530 | yeast membranes, quenched prenylated peptide cleavage fluorescence | calls only | 290,000 compounds, 0.27% hits;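 active = fall in fluorescence gain of 50% or more versus controls, with final raw signal at or below 3038400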;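 note: plate controls were neutral control wells for no effect and wells lacking membranes for full effect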
# Target sequence (Q03530 whole entry, looked up): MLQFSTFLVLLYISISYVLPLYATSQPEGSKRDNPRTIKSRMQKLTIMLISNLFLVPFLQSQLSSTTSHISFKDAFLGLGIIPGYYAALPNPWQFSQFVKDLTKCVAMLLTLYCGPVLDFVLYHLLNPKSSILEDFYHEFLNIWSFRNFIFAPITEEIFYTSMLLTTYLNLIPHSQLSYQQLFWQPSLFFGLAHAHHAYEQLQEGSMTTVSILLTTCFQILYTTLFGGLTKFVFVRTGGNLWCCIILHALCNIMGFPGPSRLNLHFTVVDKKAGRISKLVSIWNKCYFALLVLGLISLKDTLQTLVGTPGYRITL
# NR1D1 modulator: Rev-erb alpha (human) modulation; Rev-erbα–FITC-DNA binding, fluorescence polarization, 90 min; activity, % at 10 µM; 370,000 compounds, 0.79% hits; AID 1259318;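 active = activity above about 14%, limit read from the data; passing the limit was not always enough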;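 note: 0% = DMSO wells with 35 nM protein and 100% = DMSO wells with 750 nM protein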
# UCH37 DUB inh: inhibitors of human deubiquitinating enzyme UCH37 | inhibition, % (no concentration beside the values) | AID 588478 | purified proteasome/UCH37, Ub-AMC cleavage fluorescence | Q9Y5K5 | 330,000 compounds, 0.33% hits;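 active = mean inhibition over replicate wells above about 20%, limit read from the data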;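 note: 0% = compound-free wells with enzyme and 100% = wells lacking proteasome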
# Target sequence (Q9Y5K5 whole entry, looked up): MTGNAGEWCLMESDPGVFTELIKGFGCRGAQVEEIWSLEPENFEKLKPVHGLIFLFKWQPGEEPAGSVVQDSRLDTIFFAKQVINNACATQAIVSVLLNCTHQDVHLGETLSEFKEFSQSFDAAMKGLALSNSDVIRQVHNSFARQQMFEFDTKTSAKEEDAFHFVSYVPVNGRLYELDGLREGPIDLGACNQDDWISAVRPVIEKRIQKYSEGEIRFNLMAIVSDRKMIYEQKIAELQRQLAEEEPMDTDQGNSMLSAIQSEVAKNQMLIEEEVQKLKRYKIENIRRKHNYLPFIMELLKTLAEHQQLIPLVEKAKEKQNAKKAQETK
#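 System: Proteasome-associated human UCH37 deubiquitinase; Input: 0.15 nM proteasome in added enzyme buffer; Also added: Ub-AMC substrate from 1 µM stock; Incubation: 30 min compound-proteasome preincubation then 25 min substrate reaction, room temperature; Detection: fluorescence, ex 355 nm, em 460 nm; Read-out: % inhibition of Ub-AMC cleavage fluorescence; Benchmarks: no-proteasome and no-compound wells.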
# CR mimetic SO: lowers age-related superoxide in aged yeast cells. S. cerevisiae aged cells, superoxide DHE fluorescence; active compounds read low. superoxide response (% of plate mean), % at 10 µM. 330,000 compounds, 0.18% hits;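 active = superoxide response under a set limit, about three screen SD below normal, cut at about 65% in these data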;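 note: yeast aged for seven days with compound at 30 °C before DHE staining; 100% = average MFI of all compound-treated wells on the plate with controls excluded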
# beta cell repl: inducers of beta-cell replication in MIN6 cells. MIN6 cells proliferation, ATPlite luminescence, 48 h; cells starved in 0.2% serum; 100% = growth in 10% serum. proliferation, % at 10 µM. 330,000 compounds, 0.29% hits. AID 2380;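 active = compounds whose signal lies at least 3.5 SD above the mean of all wells on their plate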;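 note: 0% = DMSO-treated cells in low-serum medium and 100% = 10% serum control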
# NR1D1 mod conf: confirmation of modulators of human Rev-erb alpha DNA binding; shares compounds with NR1D1 modulator; Rev-erb alpha FITC-DNA binding, fluorescence polarization, 90 min; activation, % at 25 µM; 3,000 compounds, 61% hits; AID 1259319;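 active = activation at or above a set limit, or at least 3 SD above the negative control mean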;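 note: 0% = 35 nM protein with DMSO and 100% = 750 nM protein high control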
# RORg DNA counter: counter-screen for Rev-erb alpha modulators: RORgamma DNA binding; shares compounds with NR1D1 modulator; purified RORgamma protein-FITC-DNA binding, fluorescence polarization; IC50, µM; 910 compounds, 8% hits; AID 1259320;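 active = Compounds whose fitted half-maximal concentration for disrupting protein-DNA binding is below 10 micromolar; the record names Rev-erb in its text, so the target is in doubt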
# * = called active by the depositor; i = inactive; . = no result shown.
SMILES,PG9 binder,Rce1 inh,NR1D1 modulator,UCH37 DUB inh,CR mimetic SO,beta cell repl,NR1D1 mod conf,others
CCC(C)(C)n1nnnc1CN1CCN(c2nc3cc(OC)ccc3cc2C#N)CC1,-1.8,i,56.3*,-13.8,84.4,-2.8,11.3,
COc1ccc(-c2ccc3oc(-c4ccsc4)cc(=O)c3c2)cc1F,-7.4,.,66.1*,-12.8,101.6,-1.2,30.6*,
CSc1ccc(C=NNC(=O)C[n+]2ccccc2)cc1,.,.,.,6.5,.,.,.,
CCOC(=O)c1c(C2CC2)csc1NC(=O)COC(=O)c1ccc[n+]([O-])c1,-1.1,i,-0.8,-4.6,91.3,2.9,.,
CCCOc1c(Br)cc(C=NO)cc1OC,.,.,.,-2.1,.,.,.,
COc1cccc2c1nc(C)c1cc(C)oc12,1.8,i,-3.2,-7.9,118.9,-0.5,.,
COc1cc(-c2nc3sc(C)c(C)c3c(=O)o2)cc(OC)c1OC,0.9,i,31.3*,-33.5,108.2,-3.0,17.6,
O=C(COc1ccc([N+](=O)[O-])cc1)N(Cc1ccccc1)Cc1ccccc1,-0.3,i,3.4,0.0,99.5,0.0,.,
Cc1ccc2nc(SCc3ccccc3)c(C=O)c(=O)n2c1,1.7,i,42.1*,5.4,110.2,0.0,30.4*,
Cc1ccc(Oc2nnc(-c3cccs3)c3ccccc23)cc1,3.1,i,14.9,-1.3,104.9,0.0,.,
CCSc1nnc(NC(=O)CSc2nc3c(cc2C#N)CCCC3)s1,0.1,i,34.3*,-48.8,88.8,-3.6,18.6*,
COC(=O)[C@]1(Cc2ccccc2)N[C@H](c2ccc(-c3cccc(Cl)c3)c(OC)c2)[C@@H]2C(=O)N(C)C(=O)[C@@H]21,-3.6,.,25.1*,0.9,.,.,17.2*,
CCOC(=O)CSc1nc(N)c(C#N)c(-c2cccs2)c1C#N,0.2,i,16.1*,-10.4,91.2,-2.5,21.3*,
CC(=NNC(=O)c1nn(C)cc1Br)c1ccncc1,.,.,.,0.4,.,.,.,
CC(=NNC(=O)c1cc(C)oc1C)c1ccc(C)c([N+](=O)[O-])c1,.,.,.,3.2,.,.,.,
COc1ccc(-c2oc3ccc(-c4cc(OC)c(OC)c(OC)c4)cc3c2C(=O)c2ccc(OC)nc2)cc1,1.0,i,22.4*,.,115.9,-3.3,2.5,
Cc1cc2cc(C)c(NCCNC(=O)c3cccs3)nc2cc1C,-2.6,i,21.1*,-2.4,111.8,-6.1,-6.9,
Cc1cc(OCC(=O)NCc2cccnc2)c2c(C)c(C)c(=O)oc2c1,0.3,i,-4.8,-92.9,109.1,1.0,.,
NNc1nnc2c3cc(F)ccc3n(Cc3ccccc3)c2n1,-1.3,i,3.5,8.7,141.4,-3.2,.,
Cc1ccc2c3c(c(SCC(=O)Nc4nonc4C)nc2c1)CCCC3,-0.4,i,26.3*,2.1,106.5,0.3,38.9*,RORg DNA counter=>40
Cc1ccc(C(=O)CSc2nc3ccccc3c(=O)n2-c2ccccc2)s1,28.7*,i,49.1*,0.4,101.5,-1.4,34.8*,RORg DNA counter=>40
Cc1ccc(C)c2nc(SCC(=O)N3CCCc4ccccc43)c(C#N)cc12,-0.7,i,60.6*,-1.3,92.8,-1.7,72.2*,RORg DNA counter=>40
Cn1c2ccccc2c(=O)c2c(=O)n(Cc3cccc4ccccc34)cnc21,.,.,18.4*,.,.,.,20.1*,
CC(=O)Oc1ccc(C=NNC(=O)c2ccc(N(C)S(=O)(=O)c3ccccc3)cc2)cc1,.,.,.,7.3,.,.,.,
COc1cc(C=NNC(=O)c2ccccc2NS(=O)(=O)c2cccs2)ccc1O,.,.,.,4.6,.,.,.,
SMILES,PG9 binder,Rce1 inh,NR1D1 modulator,UCH37 DUB inh,CR mimetic SO,beta cell repl,NR1D1 mod conf,others
CCCSc1nc(SCC(=O)NCc2ccccc2)c2c3c(sc2n1)COC(C)(C)C3,-0.3,i,45.3*,-3.8,112.6,-1.6,14.7,
Cc1sc2ncnc(N/N=C/c3cccc(O)c3)c2c1C,-0.7,i,-3.8,.,100.0,1.1,.,
COc1ccc(-c2nnc(NC(=O)Cc3ccccc3)s2)c(OC)c1,4.8,i,40.8*,-14.9,109.9,-2.2,19.3*,
COc1ccc(-c2c(-c3ccc(OC)c(F)c3)c3ccccc3n2C)cc1,-1.9,.,2.9,-9.0,118.5,-5.0,.,
CCOc1cccc2cc(-c3cn4cc(C)ccc4n3)c(=O)oc12,2.6,i,53.0*,-4.9,109.2,-5.2,24.5*,
Cc1cc2cc3c(=O)[nH]c(=O)[nH]c3nc2cc1C,-0.4,i,33.1*,.,93.7,0.5,40.6*,RORg DNA counter=>40
COc1ccc(NC(=S)Nc2cc(C)cc(C)n2)cc1OC,-1.9,i,21.9*,1.2,96.5,0.0,0.4,
COc1ccc(NC(=O)CSc2nc(-c3ccc(C)cc3)cc(C(F)(F)F)c2C#N)cc1,1.4,i,24.3*,-0.3,114.9,-3.9,40.5*,RORg DNA counter=1.49*
Cc1cccc(OCC(=O)NC(=S)Nc2ccccc2N2CCOCC2)c1C,-1.3,i,40.0*,6.7,111.6,-2.7,3.6,
COc1ccc(-n2c(SCC(=O)Nc3ccc4c(c3)OCO4)nc3ccccc3c2=O)cc1,-3.4,i,1.7,3.2,90.3,-3.9,.,
O=C(CSc1nc2ccccc2c(=O)n1-c1ccc(F)cc1)Nc1cc(S(=O)(=O)N2CCOCC2)ccc1Cl,-1.2,i,65.2*,-0.6,90.1,0.0,33.5*,RORg DNA counter=>40
CCN1C(=O)C2(C(C(=O)c3ccc(C)o3)=C(O)C(=O)N2CCCN(C)C)c2ccccc21 (stereo not given),-1.6,i,-3.7,6.8,91.6,-1.2,.,
Cc1ccc(C(=O)c2c3ccc([N+](=O)[O-])cc3[n+]([O-])n2CCC(N)=O)cc1,-2.7,i,0.3,-1.6,77.9,-5.5,.,
FC(F)(F)c1cc(-c2ccccn2)nc2cc(-c3ccccc3)nn12,-0.1,i,45.5*,-70.2,93.4,-2.8,23.6*,
Cc1ccc(N2C(=O)c3cccc4c(N)ccc(c34)C2=O)c2cccnc12,-0.8,i,125.7*,11.0,96.3,-3.6,131.2*,
COc1cc(C=NNC(=O)c2nonc2N)cc(OC)c1OC,.,.,.,9.3,.,.,.,
Fc1ccc(C=NNc2cc(N3CCOCC3)ncn2)cc1,.,.,.,1.4,.,.,.,
COc1cccc(C=NN(C)C2=NS(=O)(=O)c3ccccc32)c1O,.,.,.,-3.2,.,.,.,
COc1ccc(C(=O)Nc2ccc3[nH]c(-c4cccc(OC)c4)cc(=O)c3c2)cc1,-1.4,i,50.9*,2.7,88.7,-4.9,4.4,
Cc1cc(Br)cn2c(Cc3cccc(Cl)c3)c(-c3cccc(Cl)c3)nc12,4.8,.,22.9*,.,.,.,13.2*,
CCC1S/C(=N/N=Cc2cccs2)NC1=O (stereo not given),.,.,.,11.0,.,.,.,
Nc1ccc(N(CCO)CCO)cc1,-15.3,i,-8.8,5.4,110.8,2.1,.,

# Compound activity from PubChem BioAssay.
